Laboratory results from ChEMBL document CHEMBL1150273, “Aza-peptidyl Michael acceptors. A new class of potent and selective inhibitors of asparaginyl endopeptidases (legumains) from evolutionarily diverse pathogens” (J Med Chem, 2008).
Calls of active or inactive are those of the source. The calls are words filed in the database; no cut-off is given here.

Assays:
[1] = molecular target: T1, Clostripain (Clostridium histolyticum) (UniProt P09870); test: Inhibition of sClostridium histolyticum clostripain assessed as ratio of pseudo-first-order inhibition rate constant to inhibitor concentration; conditions: Hathewaya histolytica
T1 sequence (whole entry): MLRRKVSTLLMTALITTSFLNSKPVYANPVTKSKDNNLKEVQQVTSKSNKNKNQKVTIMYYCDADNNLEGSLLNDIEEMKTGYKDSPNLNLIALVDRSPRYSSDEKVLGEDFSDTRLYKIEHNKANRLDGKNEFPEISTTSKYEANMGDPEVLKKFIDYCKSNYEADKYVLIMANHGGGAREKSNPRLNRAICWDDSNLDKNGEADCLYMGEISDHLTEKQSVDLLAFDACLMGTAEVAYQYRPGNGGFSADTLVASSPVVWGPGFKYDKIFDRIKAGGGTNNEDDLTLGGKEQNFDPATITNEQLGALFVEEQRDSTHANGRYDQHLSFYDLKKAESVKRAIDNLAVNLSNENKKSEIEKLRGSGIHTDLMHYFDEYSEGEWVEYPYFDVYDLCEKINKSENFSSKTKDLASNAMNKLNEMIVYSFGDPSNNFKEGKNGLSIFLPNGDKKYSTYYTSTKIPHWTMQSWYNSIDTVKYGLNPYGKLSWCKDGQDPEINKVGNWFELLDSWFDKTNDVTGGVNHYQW
Method in brief: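 Clostripain activated in 8 mM DTT, then incubated with inhibitor (DMSO) in 20 mM Tris-HCl, 10 mM CaCl2, 0.005% Brij 35, 2 mM DTT, pH 7.6; aliquots taken at intervals into buffer with Cbz-Phe-Arg-AMC; fluorescence at 465 nm; pseudo-first-order kinetics.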

[2] = molecular target: Lys-gingipain HG66 (Porphyromonas gingivalis) (UniProt P72197); test: Inhibition of Porphyromonas gingivalis gingipain K assessed as ratio of pseudo-first-order inhibition rate constant to inhibitor concentration
Method in brief: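 Gingipain K diluted to 4.61 nM in 0.2 M Tris-HCl, 0.1 M NaCl, 5 mM CaCl2, 2 mM DTT, pH 8.0 and incubated with inhibitor (DMSO) at room temperature; aliquots taken at intervals into buffer with Suc-Ala-Phe-Lys-AMC; fluorescence at 465 nm; pseudo-first-order kinetics.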

[3] = Inhibition of Ixodes ricinus AE expressed in Pichia pastoris after 20 mins
Method in brief: (§1)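 Recombinant AE zymogens expressed in Pichia pastoris; SmAE and TvAE1 autoactivated in 0.5 M sodium acetate, 4 mM DTT, pH 4.5, 37 °C, 3 h to overnight; IrAE used without activation. Buffer 0.1 M citrate phosphate, 4 mM DTT, pH 6.8 (SmAE, TvAE1) or pH 5.5 (IrAE). Inhibitor 2.0–0.0002 µM final, 20 min preincubation at room temperature; 10 µM final Cbz-Ala-Ala-Asn-AMC, 20 min; IC50 from RFU/min vs concentration.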

[4] = Inhibition of Trichomonas vaginalis G3 AE1 expressed in Pichia pastoris after 20 mins; method in brief: as §1
[5] = molecular target: T2, Papain (Carica papaya) (UniProt P00784); test: Inhibition of papain assessed as ratio of pseudo-first-order inhibition rate constant to inhibitor concentration
T2 sequence (whole entry): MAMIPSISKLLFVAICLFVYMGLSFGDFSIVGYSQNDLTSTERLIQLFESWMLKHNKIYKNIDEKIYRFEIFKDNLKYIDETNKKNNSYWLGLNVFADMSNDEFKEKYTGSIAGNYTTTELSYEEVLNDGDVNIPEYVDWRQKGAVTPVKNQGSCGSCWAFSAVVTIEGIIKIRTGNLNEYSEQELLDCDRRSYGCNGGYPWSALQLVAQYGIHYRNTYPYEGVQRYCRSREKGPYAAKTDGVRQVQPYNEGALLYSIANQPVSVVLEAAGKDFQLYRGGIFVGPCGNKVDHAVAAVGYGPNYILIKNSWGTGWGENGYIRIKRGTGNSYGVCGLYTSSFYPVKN
Method in brief: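 Papain, about 0.29 mg/mL, incubated with inhibitor in 50 mM Hepes, 2.5 mM DTT, 2.5 mM EDTA, pH 7.5; aliquots taken over time into 53.7 µM Cbz-Phe-Arg-pNA; p-nitroanilide release read at 405 nm at room temperature; pseudo-first-order inactivation kinetics.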

[6] = molecular target: Caspase-8 (Homo sapiens) (UniProt Q14790); test: Inhibition of caspase 8 assessed as ratio of pseudo-first-order inhibition rate constant to inhibitor concentration
Method in brief: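 Caspase-8 at 50 nM final, assayed in the same Pipes/NaCl/CHAPS/sucrose/DTT buffer, pH 7.2, 37 °C with Ac-Asp-Glu-Val-Asp-AMC by the progress curve method; inhibitor stocks 5 × 10^-3 to 2.42 × 10^-6 M in DMSO; rates corrected for substrate using KM 6.79 µM.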

[7] = molecular target: T3, Calpain-1 catalytic subunit (Homo sapiens) (UniProt P07384); test: Inhibition of calpain 1 assessed as ratio of pseudo-first-order inhibition rate constant to inhibitor concentration
T3 sequence (whole entry): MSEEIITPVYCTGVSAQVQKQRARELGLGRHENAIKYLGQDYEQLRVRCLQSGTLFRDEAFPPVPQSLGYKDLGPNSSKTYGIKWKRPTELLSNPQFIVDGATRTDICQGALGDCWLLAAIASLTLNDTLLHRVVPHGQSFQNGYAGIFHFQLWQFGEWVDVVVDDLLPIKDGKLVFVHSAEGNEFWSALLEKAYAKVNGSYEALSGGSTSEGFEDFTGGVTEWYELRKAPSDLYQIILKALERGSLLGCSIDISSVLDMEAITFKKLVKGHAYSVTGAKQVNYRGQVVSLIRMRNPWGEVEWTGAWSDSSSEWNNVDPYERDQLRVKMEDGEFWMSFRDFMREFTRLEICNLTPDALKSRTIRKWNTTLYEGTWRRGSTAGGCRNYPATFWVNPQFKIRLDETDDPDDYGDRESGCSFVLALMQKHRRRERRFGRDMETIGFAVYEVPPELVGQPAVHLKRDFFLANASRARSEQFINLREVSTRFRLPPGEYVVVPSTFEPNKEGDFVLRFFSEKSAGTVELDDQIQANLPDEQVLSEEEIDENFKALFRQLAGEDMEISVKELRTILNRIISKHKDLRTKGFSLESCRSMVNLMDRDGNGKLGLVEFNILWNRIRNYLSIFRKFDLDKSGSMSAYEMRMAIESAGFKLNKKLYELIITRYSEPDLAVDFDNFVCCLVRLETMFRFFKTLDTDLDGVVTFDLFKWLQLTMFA

[8] = molecular target: Cathepsin B (Homo sapiens) (UniProt P07858); test: Inhibition of cathepsin B assessed as ratio of pseudo-first-order inhibition rate constant to inhibitor concentration
[9] = Stability assessed as half life in citrate phosphate buffer at pH 6.8 in presence of dithiothreitol; format: physicochemical; conditions: citrate phosphate buffer with dithiothreitol

| SMILES | Activity [1] | Ratio [2] [M⁻¹ s⁻¹] | IC50 [3] [nM] | IC50 [4] [nM] | Activity [5] | Activity [6] | Activity [7] | Activity [8] | half-life [9] [min] | Ratio [8] [M⁻¹ s⁻¹] | Ratio [5] [M⁻¹ s⁻¹] | Ratio [7] [M⁻¹ s⁻¹] |
| --- | --- | --- | --- | --- | --- | --- | --- | --- | --- | --- | --- | --- |
| C[C@H](NC(=O)OCc1ccccc1)C(=O)N[C@@H](C)C(=O)NN(CC(N)=O)C(=O)/C=C/C(=O)N(C)Cc1cccc2ccccc12 | inactive | 6 | 5.5 | < 1 | inactive | inactive | inactive | inactive |  |  |  |  |
| CCOC(=O)/C=C/C(=O)N(CC(N)=O)NC(=O)[C@H](C)NC(=O)[C@H](C)NC(=O)OCc1ccccc1 | inactive | 6 | 4.5 | 4.5 | inactive | inactive | inactive |  | 3.7 | < 1 |  |  |
| C[C@H](NC(=O)OCc1ccccc1)C(=O)N[C@@H](C)C(=O)NN(CC(N)=O)C(=O)/C=C/C(=O)N(C)Cc1ccccc1 | inactive | 1 | < 1 | 0.55 | inactive | inactive | inactive | inactive | 20 |  |  |  |
| C[C@H](NC(=O)OCc1ccccc1)C(=O)N[C@@H](C)C(=O)NN(CC(N)=O)C(=O)/C=C/C(=O)N(Cc1ccccc1)Cc1ccccc1 | inactive | 2 | 450 | 10 |  | inactive |  | inactive | 17 |  | 1 | < 1 |
